Molecules are shown by their SMILES. Values after ≈ are worked out from the molar mass of the structure shown. Bounds are passed on as bounds.

Assay [1] deals with Beta-lactamase TEM (Escherichia coli, UniProt P62593). Nature of the assay: Beta-Lactamase inhibitory activity against representative class A (TEM-1) serine enzyme. In outline:
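Serine β-lactamase assay: inhibitor preincubated with enzyme for 4 min in 100 µL, then an aliquot transferred into dilute nitrocefin substrate (1 mL final). IC50 is expressed as the inhibitor concentration in the 100 µL incubation, from multiple experiments.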

Assay [2] has as its system Staphylococcus aureus. Kind of assay: Antibacterial activity was determined against the Staphylococcus aureus ATCC 29213 in presence of Piperacillin. The assay is classed as functional. The procedure, abridged: (§1)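 MIC of piperacillin against β-lactamase-producing strains, with the piperacillin concentration varied and the inhibitor held constant at […].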
Assay [3] relates to Pseudomonas aeruginosa. Nature of the assay: Synergistic activity against VIM-7 beta lactamase produced by Pseudomonas aeruginosa in presence of Piperacillin and Tazobactam; R = Resistant.
Assay [4] deals with Beta-lactamase L1 (Stenotrophomonas maltophilia, UniProt P52700). Kind of assay: Beta-Lactamase Inhibition of metallo-beta-lactamase representative class B (L1) enzyme. In outline:
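For the metallo enzyme, inhibitor and enzyme were preincubated for 4 min. Concentrated nitrocefin was then added to give the final assay volume, and IC50 was determined.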

In assay [5] the target is Beta-lactamase TEM (Escherichia coli) (UniProt P62593). Nature of the assay: Beta-Lactamase inhibitory activity against representative class A (TEM-1) serine enzyme from Escherichia coli ATCC 35218 in presence of Piperacillin. The procedure, abridged:
as §1

In assay [6] the test system is Pseudomonas aeruginosa. Kind of assay: Synergistic activity against VIM-1 beta lactamase produced by Pseudomonas aeruginosa in presence of Piperacillin and Tazobactam; R = Resistant.
Assay [7] addresses Beta-lactamase (Escherichia coli K-12) (UniProt P00811).
The subject of assay [8] is Pseudomonas aeruginosa. Nature of the assay: Synergistic activity against SPM-1 beta lactamase produced by Pseudomonas aeruginosa in presence of Piperacillin and Tazobactam; R = Resistant.
The target of assay [9] is T1, Metallo-beta-lactamase type 2 (Bacillus cereus, UniProt P14488).
T1 sequence (P14488 whole entry): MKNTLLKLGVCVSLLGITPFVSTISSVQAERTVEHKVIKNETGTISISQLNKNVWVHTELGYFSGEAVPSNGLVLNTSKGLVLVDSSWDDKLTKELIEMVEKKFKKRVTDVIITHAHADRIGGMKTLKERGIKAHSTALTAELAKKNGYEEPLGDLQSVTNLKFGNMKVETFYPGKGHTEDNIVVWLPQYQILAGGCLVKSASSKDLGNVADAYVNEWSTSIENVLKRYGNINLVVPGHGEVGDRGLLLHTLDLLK
Kind of assay: Inhibition of class B (BCII) metallo-beta-lactamase representative enzyme. In outline: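 BCII metallo-β-lactamase assay: inhibitor and enzyme incubated together for 4 min in 970 µL, then concentrated nitrocefin added to 1 mL final volume. IC50 determined from nitrocefin hydrolysis.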

In assay [10] the test system is Escherichia coli. Nature of the assay: Synergic activity against IMP-1 beta lactamase produced by Escherichia coli in presence of Piperacillin and Tazobactam; S = susceptible. Format: functional. The procedure, abridged: (§2)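 Synergy with piperacillin against metallo-β-lactamase-producing strains (IMP-1; SPM-1, VIM-1 or VIM-7 carriers). The initial screen used […] at a 1:1 antibiotic:inhibitor ratio. Inhibitor was tested with tazobactam or DVR-II-183 added as a serine β-lactamase inhibitor, or without one.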

Assay [11] has as its system Pseudomonas aeruginosa. Kind of assay: Synergistic activity against SPM-1 beta lactamase produced by Pseudomonas aeruginosa in presence of piperacillin (1:1) and compound 5c; S = susceptible.
Assay [12] deals with Escherichia coli. Kind of assay: Synergic activity against IMP-1 beta lactamase produced by Escherichia coli in presence of piperacillin (1:1) and compound 5c; S = susceptible. Format: functional. The procedure, abridged: as §2
In assay [13] the test system is Pseudomonas aeruginosa. Kind of assay: Synergistic activity against VIM-7 beta lactamase produced by Pseudomonas aeruginosa presence of piperacillin (1:1) and compound 5c; R = Resistant.
The subject of assay [14] is Pseudomonas aeruginosa. Nature of the assay: Synergistic activity against VIM-7 beta lactamase produced by Pseudomonas aeruginosa presence of piperacillin (1:1); R = Resistant.
Assay [15] deals with Pseudomonas aeruginosa. Kind of assay: Synergistic activity against VIM-1 beta lactamase produced by Pseudomonas aeruginosa presence of piperacillin (1:1); R = Resistant.
Assay [16] deals with Pseudomonas aeruginosa. Kind of assay: Synergistic activity against VIM-1 beta lactamase produced by Pseudomonas aeruginosa presence of piperacillin (1:1) and compound 5c; S = susceptible.
The test system of assay [17] is Pseudomonas aeruginosa. Kind of assay: Synergistic activity against SPM-1 beta lactamase produced by Pseudomonas aeruginosa in presence of piperacillin (1:1); R = Resistant.
For assay [18], the system named is Escherichia coli. Nature of the assay: Synergic activity against IMP-1 beta lactamase produced by Escherichia coli in presence of piperacillin (1:1); R = Resistant. The assay is classed as functional.
Assay [19] can be described thus: Synergistic activity against SPM-1 beta lactamase produced by Pseudomonas aeruginosa in presence of Piperacillin.
The nature of assay [20]: Synergic activity against IMP-1 beta lactamase produced by Escherichia coli was determined in presence of Piperacillin. The assay is classed as functional.
Assay [21] can be described thus: Synergistic activity against VIM-7 beta lactamase produced by Escherichia coli in presence of Piperacillin. The assay is classed as functional, plasmodium aeruginosa. The following applies: Pseudomonas aeruginosa.
The test system of assay [22] is Pseudomonas aeruginosa. Kind of assay: Synergistic activity against VIM-7 beta lactamase produced by Pseudomonas aeruginosa in presence of Piperacillin; R = Resistant.
For assay [23], the system named is Pseudomonas aeruginosa. Kind of assay: Synergistic activity against VIM-1 beta lactamase produced by Pseudomonas aeruginosa in presence of Piperacillin; R = Resistant.
Assay [24] is described as follows: Synergistic activity against VIM-1 beta lactamase produced by Pseudomonas aeruginosa in presence of Piperacillin.

Beta-lactamase TEM (Escherichia coli), sequence (P62593 whole entry): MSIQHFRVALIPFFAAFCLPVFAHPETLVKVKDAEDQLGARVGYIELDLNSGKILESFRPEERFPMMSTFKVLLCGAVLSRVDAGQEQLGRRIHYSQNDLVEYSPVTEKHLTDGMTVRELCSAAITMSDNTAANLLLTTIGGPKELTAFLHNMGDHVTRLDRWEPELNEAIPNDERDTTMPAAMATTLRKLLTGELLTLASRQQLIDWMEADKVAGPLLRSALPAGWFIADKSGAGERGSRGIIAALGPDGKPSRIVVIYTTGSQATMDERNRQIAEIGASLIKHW
Beta-lactamase TEM, sequence (P62593 whole entry): as above
Beta-lactamase (Escherichia coli K-12), sequence (P00811 whole entry): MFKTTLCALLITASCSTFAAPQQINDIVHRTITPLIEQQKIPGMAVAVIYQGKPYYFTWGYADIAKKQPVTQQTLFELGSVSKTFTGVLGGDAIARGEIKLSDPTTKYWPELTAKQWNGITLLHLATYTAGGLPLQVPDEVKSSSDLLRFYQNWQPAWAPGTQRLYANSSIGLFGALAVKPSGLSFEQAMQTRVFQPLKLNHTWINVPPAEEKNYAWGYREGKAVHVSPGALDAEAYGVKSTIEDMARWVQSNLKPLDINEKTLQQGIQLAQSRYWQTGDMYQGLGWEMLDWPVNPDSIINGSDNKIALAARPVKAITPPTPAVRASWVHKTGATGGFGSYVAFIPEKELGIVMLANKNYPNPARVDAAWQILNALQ
Beta-lactamase L1, sequence (P52700 whole entry): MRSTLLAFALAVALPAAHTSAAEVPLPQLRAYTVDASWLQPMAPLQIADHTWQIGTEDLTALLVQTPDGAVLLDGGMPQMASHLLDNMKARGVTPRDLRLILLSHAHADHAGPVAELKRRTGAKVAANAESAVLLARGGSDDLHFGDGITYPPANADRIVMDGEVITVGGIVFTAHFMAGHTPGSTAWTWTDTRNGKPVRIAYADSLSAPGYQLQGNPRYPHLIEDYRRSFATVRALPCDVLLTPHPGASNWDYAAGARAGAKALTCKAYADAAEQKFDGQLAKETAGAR

Regarding `CC1(C)S[C@@H]2[C@H](CS)C(=O)N2[C@H]1C(=O)O`, the IC50 in assay [1] was found to be 601 µM; in assay [4], 32.1 µM; in assay [9], 2.9 µM. Moreover, the MIC in [2] is 2 µg/mL; in [5] it was > 128 µg/mL; in assay [7], 2 µg/mL (≈ 8.09 µM). Moreover, the Activity result in [3] is recorded as “Resistant”; in assay [6], “Resistant”; in [8], “Resistant”; in assay [10] it was “Susceptible”.

As to `CC1(C)[C@H](C(=O)O)N2C(=O)[C@H](S)[C@H]2S1(=O)=O`, the results for the IC50 in assay [1], in [4] and in assay [9] were 69.2 µM, 7.6 µM and 106 µM, respectively. Also, the MIC was 8 µg/mL in [2], > 128 µg/mL in assay [5] and 2 µg/mL (≈ 7.54 µM) in assay [7].

As to `C[C@@]1(COC(=O)Cc2ccc(O)c(O)c2)S[C@@H]2/C(=C\c3ccccn3)C(=O)N2[C@H]1C(=O)O`, the Activity entry in [11] is recorded as “Susceptible”; in assay [12], “Susceptible”; in assay [13] it was “Resistant”; in [14] it was “Resistant”; in assay [15] it was “Resistant”; in [16], “Susceptible”. For the same compound, the Activity entry in assay [17] and in assay [18] was “Resistant” throughout.

As for `CC1(C)S[C@@H]2[C@@H](CO)C(=O)N2[C@H]1C(=O)O`, the IC50 in assay [1] is 275 µM; in assay [4] it was > 200 µM; in assay [9] it was > 200 µM. Besides, the MIC was 8 µg/mL in assay [2], > 128 µg/mL in [5] and 4 µg/mL (≈ 17.3 µM) in [7].

With `CC1(C)S[C@@H]2[C@H](S)C(=O)N2[C@H]1C(=O)O`, the 50% inhibitory concentration (IC50) in [1] was > 1000 µM; in [4], 41.4 µM; in [9] it was 17.8 µM. The MIC in assay [2] is 8 µg/mL; in [5] it was > 128 µg/mL; in assay [7], 2 µg/mL (≈ 8.57 µM).

For the compound `CC1(C)S[C@@H]2[C@@H](S)C(=O)N2[C@H]1C(=O)O`, the IC50 was determined as 988 µM in assay [1], 36.9 µM in assay [4] and 17.2 µM in assay [9]. Moreover, the figures for the MIC in assay [2], in assay [5] and in assay [7] were 8 µg/mL, > 128 µg/mL and 2 µg/mL (≈ 8.57 µM), respectively.

As for `CC1(C)[C@H](C(=O)O)N2C(=O)[C@H](CS)[C@H]2S1(=O)=O`, the MIC is 4 µg/mL in assay [2], 32 µg/mL in assay [5] and 0.5 µg/mL (≈ 1.79 µM) in assay [7]. Also, the Activity entry is “Resistant” in assay [3], “Resistant” in assay [6], “Resistant” in [8] and “Susceptible” in assay [10]. Further, the concentration for half-maximal inhibition (IC50) in assay [4] turned out to be 0.3 µM; in assay [9], 12 µM.

On to `CC1(C)S[C@@H]2[C@@H](CS)C(=O)N2[C@H]1C(=O)O`, for which the MIC in assay [2] was 4 µg/mL; in assay [5], > 128 µg/mL; in assay [7], 2 µg/mL (≈ 8.09 µM). In addition, the Activity result in [3] was “Resistant”; in [6], “Resistant”; in assay [8], “Resistant”; in assay [10], “Susceptible”. In addition, the IC50 worked out at 10.9 µM in assay [4] and 1.7 µM in assay [9].

As to `CC1(C)[C@H](C(=O)O)N2C(=O)[C@H](CO)[C@H]2S1(=O)=O`, the MIC in assay [2] came out at 2 µg/mL; in assay [5], 8 µg/mL; in assay [7], 0.25 µg/mL (≈ 0.95 µM). The IC50 in assay [4] and in [9] was > 200 µM each time.

As for `O=C(O)c1cccc(C(=O)O)n1` [DIPICOLINIC ACID], the IC50 in [4] was 7.8 µM; in [9], 21.8 µM.

Turning to `CC1(C)[C@H](C(=O)O)N2C(=O)[C@@H](CO)[C@H]2S1(=O)=O`, the MIC turned out to be 1 µg/mL in [2], 1 µg/mL in [5] and 0.125 µg/mL (≈ 0.475 µM) in [7]. Further, the IC50 in [4] is 72.3 µM; in [9] it was > 200 µM.

Consider `CC1(C)S[C@@H]2[C@H](CO)C(=O)N2[C@H]1C(=O)O`, for which the half-maximal inhibitory concentration (IC50) in assay [1] was 752 µM; in assay [4], > 200 µM; in assay [9], > 200 µM. Also, the MIC was 4 µg/mL in [2], > 128 µg/mL in [5] and 4 µg/mL (≈ 17.3 µM) in assay [7].

In the case of `C[C@]1(Cn2ccnn2)[C@H](C(=O)[O-])N2C(=O)C[C@H]2S1(=O)=O.[Na+]` [TAZOBACTAM SODIUM], the MIC in assay [2] is 1 µg/mL; in assay [19], > 128 µg/mL; in assay [20], > 128 µg/mL; in assay [21], > 128 µg/mL; in [5] it was 1 µg/mL; in assay [7] it was 0.5 µg/mL. Besides, in assay [24], the MIC is > 128 µg/mL. Also, the IC50 in assay [4] and in assay [9] was > 200 µM each time. For the same compound, the Activity result in [22] and in assay [23] was “Resistant” in each case.

The term IC50 denotes the concentration that gives 50% inhibition. A high value points to weaker potency in that assay.
